{"data": "Measurements of several laboratories", "TNIK": "TRAF2 and NCK-interacting protein kinase (TNIK, Homo sapiens, UniProt Q9UKE5)", "JAK3 JH1": "Tyrosine-protein kinase JAK3, JH1 (JAK3, Homo sapiens, UniProt P52333)", "IRAK4": "Interleukin-1 receptor-associated kinase 4 (IRAK4, Homo sapiens, UniProt Q9NWZ3)", "Nuclear receptor subfamily 4 group A member 2": "Nuclear receptor subfamily 4 group A member 2 (Homo sapiens, UniProt P43354)", "P2RY14": "P2Y purinoceptor 14 (P2RY14, Homo sapiens, UniProt Q15391)", "note": "Protocols differ between the studies behind these lines."}
{"SMILES": "Cc1cc(O)c(-c2ccc([C@@H](C)CN(C)C)cc2)c2c1[nH]c(=O)c1sccc12", "target": "TNIK", "test": "enzyme activity, inhibitor", "conditions": "0.1 µM", "quantity": "inhibition", "result": "10.5%"}
{"SMILES": "CCCCC(=O)Nc1ccc(-c2ccc3ncn(CCC)c(=O)c3c2)cn1", "target": "Cyclin-dependent kinase-like 1 (CDKL1, Homo sapiens, UniProt Q00532)", "test": "binding, competition with immobilised ligand", "conditions": "0.5 µM", "quantity": "remaining binding", "result": "75%"}
{"SMILES": "N#Cc1ccc(NC(=O)Nc2ccccc2)cc1", "target": "JAK3 JH1", "test": "cell-free assay, competition with immobilised ligand", "conditions": "25 µM", "quantity": "remaining binding", "result": "96%"}
{"SMILES": "CNC(=O)c1ccccc1Nc1nc(Nc2ccc(CO)cc2)ncc1Cl", "target": "IRAK4", "test": "enzyme activity, inhibitor, radiometric", "conditions": "1 µM", "quantity": "remaining activity", "result": "1.39%"}
{"SMILES": "C#Cc1cc(-c2cc(Nc3nc(N[C@@H](C)c4ccc(F)cn4)ncc3Cl)n[nH]2)ccc1C=O", "target": "TNIK", "test": "enzyme activity, inhibitor", "conditions": "0.2 µM", "quantity": "inhibition", "result": "56.6%"}
{"SMILES": "C=C1C(=O)O[C@@H]2C[C@@]3(C)CCCC(=C)[C@@H]3C[C@H]12", "target": "Nuclear receptor subfamily 4 group A member 2", "test": "thermal stability, DSF", "conditions": "100 µM", "quantity": "ΔTm", "result": "-0.65 °C"}
{"SMILES": "O=C(COc1ccc(Cl)cc1)N[C@@H](Cc1c[nH]c2ccccc12)C(=O)O", "target": "P2RY14", "test": "cAMP, antagonist", "test system": "HEK293", "conditions": "0.1 µM", "quantity": "inhibition", "result": "47.6%"}
{"SMILES": "CC[C@H](C)C(=O)O[C@H]1C[C@H](O)C=C2C=C[C@H](C)[C@H](CC[C@@H](O)C[C@@H](O)CC(=O)O)[C@H]21", "target": "Nuclear receptor subfamily 4 group A member 2", "test": "thermal stability, DSF", "conditions": "100 µM", "quantity": "ΔTm", "result": "-0.15 °C"}
{"SMILES": "O=Cc1ccc(OCC(=O)N[C@@H](Cc2c[nH]c3ccccc23)C(=O)O)cc1", "target": "P2RY14", "test": "cAMP, antagonist", "test system": "HEK293", "conditions": "0.1 µM", "quantity": "inhibition", "result": "58.7%"}
{"SMILES": "CCCCCCCC(=O)c1c(O)cc(O)cc1CC(=O)OCC", "target": "Nuclear receptor subfamily 4 group A member 2", "test": "thermal stability, DSF", "conditions": "100 µM", "quantity": "ΔTm", "result": "-3.11 °C"}
{"SMILES": "CC(C)OC(=O)[C@H](Cc1c[nH]c2ccccc12)NC(=O)C1COc2ccccc2O1 (stereo partly drawn)", "target": "P2RY14", "test": "cAMP, antagonist", "test system": "HEK293", "conditions": "0.1 µM", "quantity": "inhibition", "result": "9.84%"}
{"SMILES": "COc1ccc2oc(-c3ccc4nc(N)oc4c3)c/c(=N\\c3ccccc3NC(=O)CCN)c2c1", "target": "Eukaryotic elongation factor 2 kinase (EEF2K, Homo sapiens, UniProt O00418)", "test": "binding", "conditions": "1 µM", "quantity": "remaining binding", "result": "101%"}
{"SMILES": "C#Cc1cnc(Nc2ccc(CO)cc2)nc1Nc1ccccc1C(=O)NC", "target": "IRAK4", "test": "enzyme activity, inhibitor, radiometric", "conditions": "1 µM", "quantity": "remaining activity", "result": "1.23%"}
{"SMILES": "COc1cccc(-c2ccc(NC(=O)C3=C(C(=O)O)CCC3)c(F)c2)c1", "target": "Nuclear receptor subfamily 4 group A member 2", "test": "thermal stability, DSF", "conditions": "100 µM", "quantity": "ΔTm", "result": "-1.52 °C"}
{"SMILES": "CNC(=O)c1ccccc1Nc1nc(Nc2ccc(CO)nc2)ncc1Cl", "target": "IRAK4", "test": "enzyme activity, inhibitor, radiometric", "conditions": "1 µM", "quantity": "remaining activity", "result": "1.87%"}
{"SMILES": "CCN(CC)CCCC(C)Nc1ccnc2cc(Cl)ccc12 (stereo not drawn)", "target": "Nuclear receptor subfamily 4 group A member 2", "test": "thermal stability, DSF", "conditions": "100 µM", "quantity": "ΔTm", "result": "0.14 °C"}
{"SMILES": "NC/C(=C\\F)COc1cccc(Cn2c(=S)[nH]c(=O)c3[nH]cnc32)c1", "target": "Eosinophil peroxidase (Homo sapiens, UniProt P11678)", "test": "enzyme activity, inhibitor", "conditions": "5 µM", "quantity": "remaining activity", "result": "149%"}
{"SMILES": "O=C(COc1ccc(Br)cc1)N[C@@H](Cc1c[nH]c2ccccc12)C(=O)O", "target": "P2RY14", "test": "cAMP, antagonist", "test system": "HEK293", "conditions": "0.1 µM", "quantity": "inhibition", "result": "39%"}
{"SMILES": "CC(C)n1c(/C=C/C(O)CC(O)CC(=O)O)c(-c2ccc(F)cc2)c2ccccc21 (stereo not drawn)", "target": "Nuclear receptor subfamily 4 group A member 2", "test": "thermal stability, DSF", "conditions": "100 µM", "quantity": "ΔTm", "result": "-0.62 °C"}
{"SMILES": "CC(C)OC(=O)[C@H](Cc1c[nH]c2ccccc12)NC(=O)COc1ccc(Br)cc1", "target": "P2RY14", "test": "cAMP, antagonist", "test system": "HEK293", "conditions": "0.1 µM", "quantity": "inhibition", "result": "38.3%"}
{"SMILES": "CCC(C)(C)C(=O)O[C@H]1C[C@@H](C)C=C2C=C[C@H](C)[C@H](CC[C@@H]3C[C@@H](O)CC(=O)O3)[C@H]21", "target": "Nuclear receptor subfamily 4 group A member 2", "test": "thermal stability, DSF", "conditions": "100 µM", "quantity": "ΔTm", "result": "-11 °C"}
{"SMILES": "CC(C)OC(=O)[C@H](Cc1c[nH]c2ccccc12)NC(=O)COc1ccc(Cl)cc1", "target": "P2RY14", "test": "cAMP, antagonist", "test system": "HEK293", "conditions": "0.1 µM", "quantity": "inhibition", "result": "39.6%"}
{"SMILES": "C1=C/COCc2cc(ccc2OCCN2CCCC2)Nc2nccc(n2)-c2cccc(c2)COC/1", "target": "JAK3 JH1", "test": "cell-free assay", "conditions": "0.1 µM", "quantity": "remaining signal", "result": "7.2%"}
{"SMILES": "CC(C)OC(=O)[C@H](Cc1c[nH]c2ccccc12)NC(=O)COc1ccc(F)cc1", "target": "P2RY14", "test": "cAMP, antagonist", "test system": "HEK293", "conditions": "0.1 µM", "quantity": "inhibition", "result": "12.1%"}
{"SMILES": "C[C@]1(O)CCCN(c2nc(Nc3ccc(S(=O)(=O)N[C@H]4CC[C@H](CN5CCN(c6ccc(C7CCC(=O)NC7=O)cc6F)CC5)CC4)cc3Cl)ncc2C(F)(F)F)C1 (stereo partly drawn)", "target": "Serine/threonine-protein kinase ULK1 (ULK1, Homo sapiens, UniProt O75385)", "test": "binding, competition with immobilised ligand", "conditions": "1 µM", "quantity": "remaining binding", "result": "32%"}
{"SMILES": "O=C(O)C[C@H](O)C[C@H](O)/C=C/c1c(C2CC2)nc2ccccc2c1-c1ccc(F)cc1", "target": "Nuclear receptor subfamily 4 group A member 2", "test": "thermal stability, DSF", "conditions": "100 µM", "quantity": "ΔTm", "result": "-0.36 °C"}
{"SMILES": "O=C(COc1ccccc1)N[C@@H](Cc1c[nH]c2ccccc12)C(=O)O", "target": "P2RY14", "test": "cAMP, antagonist", "test system": "HEK293", "conditions": "0.1 µM", "quantity": "inhibition", "result": "82.7%"}
